Sequences and labels used below:
B1: tRNA (parent)
chain: GUUCCGUUGGCGUAAUGGUAACGCGUCUCCCUCCUAAGGAGAAGACUGCGGGUUCGAGUCCCGUACGGAACG

This sample holds only a part of the variants without activity. Where only a bound is given, the exact number is not on record here.

In the data set the parent is B1. As to the kind of experiment: yeast fitness relative to wild type (ratio to wild type); higher = fitter; tRNA-Arg(CCU), competitive growth, 37 C, YPD. Summed up:
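Variants of the tRNA-Arg(CCU) gene, chemically synthesised with a 3% per-site mutation rate at 69 sites, were placed at the native genomic locus in Saccharomyces cerevisiae. The pooled strains were competed in YPD at 37°C for 24 hours in six parallel replicates. Gene amplicons from the start population and from each end population were read by 100-nucleotide paired-end sequencing. Darwinian fitness relative to wild type came from changes in genotype frequencies; genotypes needed ≥ 100 starting reads, and estimates < 0.5 were set to 0.5.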
As to U2C U8A G17C G38A C61A, the yeast fitness is no more than 0.5. Regarding U2G C31U G48C G67C, the yeast fitness is 0.702.

Regarding U2C A65G, the yeast fitness came to 0.867.

Take U2C C5U C11G C34U A36G C55G A57U G67A: the yeast fitness is no more than 0.5. In the case of U3A C27A C30U G41C A43U C49A, the yeast fitness was no more than 0.5. The value for U3A A45U C46G G52A was 0.613; that for U2G C22A G25A G56A was no more than 0.5.

U2G G10C G56C A69U: the yeast fitness was no more than 0.5. Regarding U2C C30U C31A A40U C49A, the yeast fitness is no more than 0.5. With U2G C24G C29G C31G U64C, the yeast fitness was no more than 0.5. As to U2C A40G, the yeast fitness stood at 0.984.

In the case of U2C G56A A65G, the yeast fitness turned out to be 1.27. Turning to U3A C11U A65C, the yeast fitness stood at 0.61.

As to U3A A37C C62U, the yeast fitness came to 0.529. Regarding U2G C46A G63C, the yeast fitness turned out to be 0.56. On to U2C U7A A37G A42U G48C C55U C66G, for which the yeast fitness is no more than 0.5. The value for U2C C29U C46G G51A G52C was 0.557. Take U2C U47A C55G: the yeast fitness was no more than 0.5. Consider U3A C22U C24A C27U A43C, for which the yeast fitness is 0.522. In the case of U2G A14C A65C, the yeast fitness is no more than 0.5. Take U2G C24A C31G: the yeast fitness is no more than 0.5. Regarding U3A C4U U32C U64C, the yeast fitness came out at 0.877. Turning to U2G G17A G23A G38C A40G, the yeast fitness turned out to be 0.694. With U2C C27G U28A A43U A69U, the yeast fitness worked out at 0.541. Regarding U2G C5U U32C C55U, the yeast fitness stood at 0.581. On to U2C C30G C49A, for which the yeast fitness is no more than 0.5. Regarding U3A C11A A20G G39A G51A U53A G63C, the yeast fitness is no more than 0.5. The value for U2C C5G A14G was 0.559. Consider U3A C5U C33G, for which the yeast fitness is 0.639. Next, U3A C5A A45C G50C U64C: 0.54; U2G C24A C46A A69U: 0.774. The value for U3A C5G G56U was no more than 0.5; that for U3A C22U U28A A37U G51C C66U was no more than 0.5. As for U2G G25U C49U A65G, the yeast fitness was found to be 0.64. With U2C C22G C31U A36U C49U, the yeast fitness was 0.649.

With U3A A36C G51C, the yeast fitness came to 0.534.

Consider U3A C22G C24U C33A G58A, for which the yeast fitness was no more than 0.5.

Turning to U3A A21G A70C, the yeast fitness stood at 1.05. U2G C27U C46U: the yeast fitness was determined as 0.999. As to U2G C62G G67A, the yeast fitness came to 0.526. As for U3A C5G U35A A40U C46G U53A, the yeast fitness turned out to be 0.583. Regarding U2G U35A U54G, the yeast fitness was no more than 0.5.

In the case of U2C U19A U26C A45C G52C A70G, the yeast fitness was no more than 0.5.

U2C U7C U19C C34U G52A U59A: the yeast fitness was no more than 0.5. With U2G C33A G39C, the yeast fitness is no more than 0.5. As for U3A C5U A42G G52C A57G, the yeast fitness is no more than 0.5. Turning to U2G G10A A15U A21C G25C, the yeast fitness was no more than 0.5.

As to U3A A21G G23C A65C, the yeast fitness was no more than 0.5. The value for U2C U13A was 0.805; that for U2C U19C A37G C49A C66G was no more than 0.5; that for U3A C24G A69C was no more than 0.5.

Consider U2G C5A C55U C61A, for which the yeast fitness is no more than 0.5. Next, U2G C60A C66G: 0.989; U2C C5A C11A A40G: no more than 0.5; U2G C4U C61A C62U A65U A69C: 0.519. Regarding U2C C46U, the yeast fitness was 0.959. Regarding U2G A15U A20C U26A C30G U35A G38C U64A, the yeast fitness was no more than 0.5.

Turning to U2C C4U G10C A57C, the yeast fitness is no more than 0.5. As for U2C A57G, the yeast fitness stood at 0.891. As to U2G C5U A15U G17A U47G C49G C60G A70U, the yeast fitness is no more than 0.5. In the case of U3A A20U G67U, the yeast fitness stood at 0.598. As for U2G C11G C49A C60U G68C, the yeast fitness was no more than 0.5.

For the variant U3A C11A C33U G58C, the yeast fitness was no more than 0.5. The value for U2C U13C G41A C60G C61G C62U was 0.596; that for U2G C29G C49G was no more than 0.5; that for U3A C5U C46A was 0.724.

Regarding U2C G23C U28C A43U C60A, the yeast fitness is no more than 0.5. For the variant U2G U13A, the yeast fitness stood at 0.822.

Take U2C U3C C34A G44C C46U G51A: the yeast fitness is no more than 0.5. As to U2C U54A A70U, the yeast fitness was 0.555.

In the case of U3A C5A G6C A37C A45U G68C, the yeast fitness was no more than 0.5. Turning to U2G C22U U32C G50C, the yeast fitness was found to be 0.658.

Regarding U3A C22G, the yeast fitness came to 0.714.

On to U2C C11A C31U C33U A42C C61U, for which the yeast fitness was no more than 0.5.

Take U2G G6A A20G: the yeast fitness worked out at 0.61. Consider U2C C11A C22G, for which the yeast fitness is 0.602.

Consider U2G A40U C49A, for which the yeast fitness worked out at 0.547. The value for U2G U54C C66U was no more than 0.5; that for U2G C33U C34G U59A was no more than 0.5; that for U2G U32C C33G C62U was 0.535. Next, U2C C5G C11G C29U A36U G50C U54G: 0.628; U3A C5A G23A G68U: 0.816; U2G C27A G67U: no more than 0.5.

U3A A14C A42C U47C: the yeast fitness was no more than 0.5. The value for U3A A40G A42G A57C C66U was no more than 0.5; that for U3A C24U C31G G44C A69U was no more than 0.5; that for U3A A14G G58A was 0.883.

For U2C G25A A37G A70C, the yeast fitness was no more than 0.5. As to U2G C60U C61A G67C, the yeast fitness was no more than 0.5.

Turning to U2C U3C U19A, the yeast fitness was 0.629. As for U3A C4U A43C G50A A70U, the yeast fitness was no more than 0.5. As to U2G G9C G12A U32C A42C C46A A65U, the yeast fitness was no more than 0.5.

As for U2C C66U A69U, the yeast fitness was 0.603.

Regarding U2C C27G G51A, the yeast fitness was no more than 0.5. On to U2C G67C, for which the yeast fitness is 0.741.

For U2G A45C, the yeast fitness came to 0.766.

In the case of U3A C4G U8A C34U, the yeast fitness is no more than 0.5.

Regarding U3A C4U C31A C66G G68C, the yeast fitness was no more than 0.5.

On to U2C C31G C55U G63A, for which the yeast fitness was no more than 0.5. Consider U2C G51U U54A A70U, for which the yeast fitness was no more than 0.5. As for U2C C49U G56C, the yeast fitness was no more than 0.5. For the variant U2C G6C A65U G67A, the yeast fitness is no more than 0.5. Consider U2C C4U C30A, for which the yeast fitness came out at 0.716.

In the case of U3A C27A C29G A65G, the yeast fitness was no more than 0.5. Next, U2G G12A A14G: 0.561.

On to U2C C22U, for which the yeast fitness came to 0.842. Consider U2C C22G, for which the yeast fitness came to 0.878. The value for U2G C11G G38C G44A C62U U64C was no more than 0.5; that for U2C C46U A65U was 1.06; that for U3A A14U C60G C61U C62G A65U was no more than 0.5.

With U2C C4G C22U C30A A65U, the yeast fitness was no more than 0.5. In the case of U2C C55U, the yeast fitness came out at 0.792. On to U2G A14U A21C A36C C49A A65G C66G, for which the yeast fitness is no more than 0.5.

Turning to U2G C30U U32C C55G, the yeast fitness was no more than 0.5. On to U3A A36U A43G G52C G63A G67U A70C, for which the yeast fitness came to 0.557. Regarding U3A C4G G68A, the yeast fitness is no more than 0.5. For U2C G39C, the yeast fitness is 0.774. Next, U2G G12A C34A A37G: no more than 0.5; U2G C22A G25C C33U A69C: no more than 0.5; U2C C4U A21C U28C C31A U32C: no more than 0.5. As for U3A A14C A20C U64A, the yeast fitness was no more than 0.5. Regarding U2C C61U, the yeast fitness was determined as 0.931. In the case of U3A A57U A65C A69C, the yeast fitness was 0.593. For the variant U3A C5A C30G G38C C61A, the yeast fitness came to 0.655. With U2C U8C A20U U28A G67U, the yeast fitness was no more than 0.5. With U3A C4G G9A C11G, the yeast fitness is no more than 0.5.

U2C C11A A69U: the yeast fitness is no more than 0.5. Take U2C A40U A42C C66U: the yeast fitness is no more than 0.5. With U3A C5A G6C A15G U16A U26G G38C U54A, the yeast fitness is no more than 0.5. Consider U3A C4G A43G, for which the yeast fitness is no more than 0.5. The value for U2C C27G C46U was 0.705. For U2G C61G, the yeast fitness turned out to be 0.556.

As for U3A A14G, the yeast fitness came to 0.934.

Take U2C G52C U59G: the yeast fitness is no more than 0.5.

In the case of U2C A21C, the yeast fitness amounted to 0.775.

For the variant U2C A21G, the yeast fitness was found to be 0.975. For U2G G25C C27G C34U U35A G38A U59A, the yeast fitness was no more than 0.5. For the variant U2G C4G C11A, the yeast fitness is no more than 0.5. Take U3A C4U G25C A69C: the yeast fitness is no more than 0.5. Turning to U2C U16C C46G C62G, the yeast fitness was no more than 0.5.

For U2C G9C U13C A20C, the yeast fitness is no more than 0.5. U2C U35G G52A: the yeast fitness is no more than 0.5. U3A C11A C33U: the yeast fitness is 0.502.

Turning to U2G C31G A37G, the yeast fitness turned out to be 0.605. For U2C G12C A40C G67A, the yeast fitness is no more than 0.5.

In the case of U2C G51U G58C, the yeast fitness turned out to be 0.548. As to U3A A21C C24G C62G, the yeast fitness stood at 0.599. Regarding U2C C27G U28A A43U A70G, the yeast fitness was no more than 0.5. U2G G6A U13G C49U G56A A70G: the yeast fitness is no more than 0.5. With U2C G12A G18C C33U A69C, the yeast fitness stood at 0.565. Regarding U2G C4U C61A A65U A69C, the yeast fitness was no more than 0.5. U3A C5U A37U: the yeast fitness was no more than 0.5. Turning to U2G C30G C61U G68A, the yeast fitness was 0.531. The value for U2G G10C U35G C46U A65C G67C was no more than 0.5.

For the variant U2G U7C G18C A42U C49G, the yeast fitness was no more than 0.5. For the variant U2C C5G C46U, the yeast fitness amounted to 0.872.

Regarding U2G G17A C24U A36U A37U A70U, the yeast fitness is no more than 0.5. With U2G C4U A20C C30G, the yeast fitness is no more than 0.5. Turning to U2G C11G, the yeast fitness came to 0.703. With U2C U13A U19C C55A A69C, the yeast fitness was no more than 0.5.

Take U2C G50U: the yeast fitness is 0.825. Turning to U2C G50C, the yeast fitness is 0.733. As for U2C G58C, the yeast fitness worked out at 1.05. Next, U2G C27U A45C: 0.657. In the case of U2C C46U U64A, the yeast fitness is 0.688. Next, U3A C5A A45C G50C C61U G68A: no more than 0.5; U3A A14G C46G: 0.62.

Source of the values: the RNAGym collection of RNA variant scans (doi:10.1126/science.aae0568).
